Assay outcomes (PubChem)
FLuc inhib CS – firefly luciferase enzyme inhibitors, primary screen, artefact control for luciferase-based inhibitor screens, biochemical, luminescence, ATPLite. 10 min. inhibition, % at 10 µM. hit rate 1.5% among 200,000. AID 1006, 2008;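 active means inhibition above about 50% when tested at 10 µM, limit read from the data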
Target sequence (P08659 whole entry, looked up): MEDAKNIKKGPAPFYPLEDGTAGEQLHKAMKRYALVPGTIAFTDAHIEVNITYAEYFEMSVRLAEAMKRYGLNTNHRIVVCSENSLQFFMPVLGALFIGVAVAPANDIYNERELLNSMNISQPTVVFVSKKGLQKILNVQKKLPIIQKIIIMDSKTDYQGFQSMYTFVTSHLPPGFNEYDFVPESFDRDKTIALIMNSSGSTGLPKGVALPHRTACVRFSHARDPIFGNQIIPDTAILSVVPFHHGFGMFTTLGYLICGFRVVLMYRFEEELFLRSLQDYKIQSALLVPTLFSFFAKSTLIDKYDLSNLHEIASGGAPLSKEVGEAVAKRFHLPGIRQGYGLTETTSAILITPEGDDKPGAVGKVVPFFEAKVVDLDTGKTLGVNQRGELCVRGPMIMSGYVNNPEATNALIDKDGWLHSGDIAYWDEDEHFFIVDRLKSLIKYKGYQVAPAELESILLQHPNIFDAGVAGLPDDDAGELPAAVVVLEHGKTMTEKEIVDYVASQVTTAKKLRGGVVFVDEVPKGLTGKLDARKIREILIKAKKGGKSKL
FLuc stim CS – FLuc activators, initial screening, artefact control for FLuc-dependent activation tests, biochemical, ATPlite luminescence. ATPlite luciferase biochemical, 10 min; 0 = ATP-free wells, 1 = DMSO control. 200,000 tested, under 10 active. activation factor at 10 µM. Luciferin 4-monooxygenase (Photinus pyralis), P08659. AID 1027, 2008;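 active means luciferase activation factor, scaled between plate controls, of at least 2 with compound at 10 µM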
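Material: Luciferase/luciferin reagent mix; Doses: test compounds dosed from 2 mM stocks in 100% DMSO; Schedule: 10 min incubation after luciferase reagent addition, room temperature; Measured by: luminescence from luciferase reaction; Read-out: luminescence gain marking luciferase activators.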
STAT1 act – STAT1 signaling activators, primary screen, cell-based, HTS, luciferase reporter. hit rate 2.6% among 200,000. activation (% of control), % at 5.5 µM. NIH 3T3 STAT1-luciferase reporter, IFN-gamma, luminescence; 100% = IFN-gamma alone, no compound;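 active means activation above the screen-wide mean activation plus 3 SD, cut at about 130% in these data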;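 further: raw ratio to IFN-gamma control signal so 100% means no change and 0% no light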
APP 5'UTR act – activators of APP 5'UTR luciferase reporter, primary screen, SH-SY5Y cells | SH-SY5Y APP 5'UTR luciferase reporter, luminescence; zero percent = DMSO vehicle wells | activation, % at 2 µM | hit rate 1% among 190,000 | AID 1276, 2008;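 active means activation above a set limit, based on mean plus 3 SD of controls, cut at about 140% in these data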
NF-kB expr up – activators of NF-kB expression in neurons, primary screen, cell-based, HTS | fold change at 12.5 µM | human neuronal cells, NF-kB reporter expression; active compounds read high | hit rate 1.6% among 190,000; in the data active means fold change above about 3.3
sdo1 growth – growth rescue of sdo1-depleted yeast, primary screen, S. cerevisiae, bone marrow failure model. S. cerevisiae sdo1-depleted JHY4D growth rescue, OD600 30 h; active compounds read high; pdr5 snq2 efflux-pump mutant strain. hit rate 0.21% among 140,000. z-score at 10 µM. AID 817, 2007;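 active means z-score above 3 at both the 24 hr and the 30 hr optical density reads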;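 further: z-score against mean and SD of all compound wells on the same plate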
Starred values were filed as active, the others as inactive; . = no result given. An excerpt weighted towards active compounds, which were near 4.3% of everything screened.

SMILES | FLuc inhib CS | FLuc stim CS | STAT1 act | APP 5'UTR act | NF-kB expr up | sdo1 growth
Cc1ccc(NC(=O)COc2ccc(CCO)cc2-n2nc3ccccc3n2)cc1C | -7.0 | 1.1 | 99.0 | -7.1 | 1.04 | -0.16
COc1ccc(OC)c(/C=C/C(=O)OCC(=O)c2c(N)n(C)c(=O)n(C)c2=O)c1 | -8.1 | 1.1 | 102.5 | -4.9 | 1.02 | .
Cn1c(SCC(=O)c2ccccc2)nnc1-c1ccc(O)cc1 | 6.4 | 0.9 | 129.4* | 68.4 | 2.24 | 1.04
c1ccc(-c2noc(C34CC5CC(CC(C5)C3)C4)n2)cc1 | -0.5 | 1 | 104.3 | -8.0 | 1.55 | -0.06
Cc1ccc(-n2ncc(N(C)C)c(Cl)c2=O)cc1 | 29.8 | 0.7 | 131.9* | 119.4 | 2.61 | 0.28
COCCCN=C1NN=C(c2cc(C)n(Cc3ccco3)c2C)CS1 | 70.2* | 0.3 | 123.2 | -94.3 | 1.83 | -0.55
CC1=NC(=O)C(N=Nc2cccc(C(=O)O)c2)N1c1ccccc1 (stereo unspecified) | 54.0* | 0.5 | 73.5 | 86.6 | 9.47* | -0.15
O=C(Nc1ccc2oc(=O)ccc2c1)c1cc2ccccc2o1 | 28.3 | 0.7 | 148.5* | 96.2 | 2.43 | -1.77
CC(=O)Oc1ccc2c(=O)c(Oc3ccccc3[N+](=O)[O-])coc2c1 | 0.1 | 1 | 101.4 | -5.3 | 1.04 | 0.37
COC(=O)c1cc(Cl)c(NC(=O)c2ccc(F)cc2)cc1OC | -3.2 | 1 | 101.1 | -4.7 | 1.24 | 1.9
Cc1ccc(-c2nnc3cccc(Cl)n23)cc1 | 1.1 | 1 | 104.3 | 44.0 | 0.89 | .
CCc1ccc(NC(=S)N2CCCCCCC2)cc1 | 54.3* | 0.5 | 119.0 | 34.5 | 2.15 | .
CN1N=C(/C=C/c2ccccc2)CCC1=O | 29.8 | 0.7 | 122.1 | 57.6 | 1.84 | .
Cc1ccc(N2C(=O)N(CC(=O)Nc3ccc(C)c(C)c3[N+](=O)[O-])C(=O)C2C)cc1 (stereo unspecified) | -4.9 | 1 | 96.6 | -16.5 | 0.91 | .
Cc1ccc2nc(NC(=O)c3ccco3)sc2c1 | 90.4* | 0.1 | 45.4 | 83.7 | 1.79 | -0.54
O=[N+]([O-])c1ccc(C2=Nc3cc(Cl)ccc3OC2)cc1 | -7.0 | 1.1 | 122.1 | 21.0 | 1.32 | .
NC(=O)C1(N2CCCCC2)CCN(C(=S)Nc2cc(F)cc(F)c2)CC1 | 0.1 | 1 | 93.8 | 2.4 | 1.06 | .
CCOc1cc(NC(=O)c2ccccc2C)c(OCC)cc1NC(=O)C1=Cc2ccccc2OC1 | -6.5 | 1.1 | 99.1 | -2.9 | 0.98 | -0.13
Cc1cccc(OCc2nnc(SCC(=O)Nc3cccc(C(=O)N4CCOCC4)c3)o2)c1C | -4.4 | 1 | 102.1 | -0.4 | 0.92 | 0.01
c1ccc(CSc2ccc(-c3cccnc3)nn2)cc1 | 40.0 | 0.6 | 133.9* | 35.6 | 2.53 | .
O=C(Nc1nc2ccccc2[nH]1)C1CC1 | 4.2 | 1 | 123.5 | 10.3 | 0.94 | .
O=C(CC1(O)C(=O)N(C/C=C/c2ccccc2)c2ccccc21)c1ccccn1 (stereo unspecified) | -3.0 | 1 | 94.3 | -56.8 | 3.75* | -1.19
COc1cccc(-c2ncc3ccccn23)c1 | 46.5 | 0.5 | 134.8* | 76.0 | 2.67 | 0.78
CCOC(=O)c1c(C)[nH]c(N=Nc2cccc(C)c2)c1C | 12.9 | 0.9 | 137.7* | 158.1* | 3.43* | -2.1
Cc1ccc(O)c(-c2cc(-c3cccc(F)c3)n[nH]2)c1 | -4.3 | 1 | 93.2 | 43.3 | 5.04* | -2.18
SMILES | FLuc inhib CS | FLuc stim CS | STAT1 act | APP 5'UTR act | NF-kB expr up | sdo1 growth
CCOC(=O)C1(CCOc2ccccc2)CCN(Cc2ccc(-n3cccn3)cc2)CC1 | -5.1 | 1.1 | 92.0 | 25.1 | 3.89* | .
COc1ccc(C(=O)Nc2cc(OC)nc(OC)n2)cc1 | 76.2* | 0.2 | 137.5* | 139.9* | 7.18* | 0.38
CCOc1ccccc1C(=O)Nc1cc(C(=O)NCC(C)C)ccc1Cl | 0.0 | 1 | 103.0 | 13.8 | 1.05 | .
CCN(CC)c1ccc(N=Cc2ccccc2[N+](=O)[O-])cc1 | 65.6* | 0.3 | 96.9 | 0.3 | 1.04 | -0.45
CC(C)OCCCNCC(O)c1ccccc1 (stereo unspecified) | -19.2 | 1.2 | 101.6 | 3.4 | 1.17 | 0.99
COc1ccccc1C(=O)Nc1cccnc1 | -6.7 | 1.1 | 98.5 | -6.1 | 1.17 | .
Cc1nc(Sc2nnnn2C)c2c3c(sc2n1)CCC3 | -9.3 | 1.1 | 86.0 | -6.5 | 12.3* | -0.23
O=C(CCC1CCCC1)Nc1nnc(-c2ccc3c(c2)OCO3)s1 | -5.1 | 1.1 | 104.7 | -11.4 | 1.12 | -1.4
O=c1c(Br)c(NCc2ccccc2)cnn1-c1ccc(F)cc1 | -9.3 | 1.1 | 129.3* | 20.8 | 1.85 | .
Cc1nc2cc(NC(=O)Nc3ccccc3Cl)ccc2n1C | 91.2* | 0.1 | 61.7 | 192.7* | 3.9* | .
Cc1cc(C)c(NC(=O)CN2CCC(NC(=O)NC3CCCCC3)CC2)c(C)c1 | -2.8 | 1 | 96.3 | -20.0 | 1.12 | .
Cc1cccc(/C=C/C(=O)c2ccc(N3CCOCC3)cc2)c1 | 22.4 | 0.8 | 105.0 | -1.0 | 0.9 | 0.1
CC(=O)Nc1ccc(-c2csc(NCc3ccco3)n2)cc1 | 27.1 | 0.7 | 137.1* | 116.0 | 3.69* | 0.85
Cc1ccc(-n2c(C)cc(C(=O)CN3CCOCC3)c2C)cc1 | -1.8 | 1 | 118.9 | 37.7 | 1.83 | .
Cc1ccc(-c2cc(-c3ccccc3C)[nH]n2)c(O)c1 | 8.8 | 0.9 | 94.4 | 120.5 | 6.29* | -2.54
O=C(NCc1ccccc1)c1ccc(OC2CSC2)cc1 | 3.4 | 1 | 105.9 | 13.4 | 1.11 | -0.01
Cc1cnc(NC(=O)c2ccc(OCC3CCCO3)cc2)s1 (stereo unspecified) | 95.3* | 0 | 51.9 | 128.0 | 3.87* | .
Cc1cc(C=C2C(=O)c3ccccc3C2=O)c(C)n1C | 37.8 | 0.6 | 96.5 | 98.9 | 6.27* | 0.79
COC(=O)C1c2ccccc2-c2ccccc21 | -5.4 | 1.1 | 96.7 | 0.3 | 1.1 | .
COc1cccc(CC2(CO)CCN(CC3=CC[C@H]4C[C@@H]3C4(C)C)CC2)c1 | -5.7 | 1.1 | 96.1 | 23.4 | 1.18 | .
Cc1noc(NS(=O)(=O)c2ccc(N/C=C\C(=O)c3cccs3)cc2)c1C | 2.2 | 1 | 108.5 | 2.9 | 1.54 | .
C/C(=N\OC(=O)c1ccc(F)cc1)c1sc(-c2ccccc2)nc1C | -3.6 | 1 | 103.6 | 9.1 | 1.68 | -0.54
CCn1c(CNC(=O)Cc2ccc(OC)cc2)nnc1SCC(=O)NC1CCCCC1 | -7.9 | 1.1 | 100.6 | . | 1.01 | -0.09
CCCC(CCC)C(=O)Nc1ccc2c(c1)N(C(=O)CCN1CCN(C)CC1)c1ccccc1CC2 | -4.3 | 1 | 92.6 | 10.5 | 1.05 | .
CCc1ccc2nc(N3C(=O)C(O)=C(C(=O)c4ccco4)C3c3cccs3)sc2c1 (stereo unspecified) | 13.3 | 0.9 | 113.2 | 158.4* | 2.59 | 1.58
